Calls of active or inactive are those of the source.
Columns and labels:
Mus musculus [1] = test: In vivo agonist activity at CB1R in BALB/c mouse assessed as induction of hypolocomotion at 50 mg/kg, ip measured after 1 hr by rotarod test; format: functional, organism-based
Summary of the method: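 Male BALB/c mice (8–10 weeks) given compound in pure DMSO intraperitoneally, 5–8 mice per group. Rotarod at 6 rpm, 1 h post-dose. Read-out is latency to fall, cutoff 120 s, over three trials. Groups compared with vehicle by Kruskal–Wallis then Mann–Whitney.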

Mus musculus [2] = test: In vivo agonist activity at CB1R in BALB/c mouse assessed as catalepsy like behaviour at 50 mg/kg, ip measured after 1 hr by bar test; format: functional, organism-based
Summary of the method: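 Male BALB/c mice (8–10 weeks) given compound in pure DMSO intraperitoneally, 5–8 mice per group. Bar test at 1 h: forelimbs placed on a 4 cm high bar. End-point is both front limbs removed or held over 120 s. Three trials per mouse. Groups compared with vehicle by Kruskal–Wallis then Mann–Whitney.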

[3] = biological target: T1, Fatty-acid amide hydrolase 1 (Homo sapiens, UniProt O00519); test: Inhibition of FAAH (unknown origin) in human U-937 cells using [ethanolamine-1-3H]AEA as substrate preincubated for 30 mins followed by substrate addition measured after 15 mins by liquid scintillation spectroscopy; format: cell-based
T1 sequence (O00519 whole entry): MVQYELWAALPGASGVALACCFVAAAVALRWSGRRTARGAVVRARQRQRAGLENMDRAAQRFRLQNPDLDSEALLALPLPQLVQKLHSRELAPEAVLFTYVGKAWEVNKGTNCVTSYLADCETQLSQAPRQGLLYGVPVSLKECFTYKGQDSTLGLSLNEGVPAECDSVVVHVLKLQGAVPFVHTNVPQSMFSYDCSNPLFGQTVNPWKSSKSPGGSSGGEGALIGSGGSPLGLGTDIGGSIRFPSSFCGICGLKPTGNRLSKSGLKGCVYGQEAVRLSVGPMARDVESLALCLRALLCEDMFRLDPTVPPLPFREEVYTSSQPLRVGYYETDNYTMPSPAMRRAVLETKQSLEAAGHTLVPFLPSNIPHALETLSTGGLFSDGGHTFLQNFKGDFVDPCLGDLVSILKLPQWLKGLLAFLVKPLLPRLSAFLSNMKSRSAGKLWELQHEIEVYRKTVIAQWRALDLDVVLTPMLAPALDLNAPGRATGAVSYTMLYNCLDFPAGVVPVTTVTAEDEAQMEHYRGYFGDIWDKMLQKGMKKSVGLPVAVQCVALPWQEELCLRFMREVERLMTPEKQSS
Summary of the method: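 U937 cell homogenate (100 μg) in 10 mM Tris-HCl, 1 mM EDTA, 0.1% fatty-acid-free BSA, pH 8. Compound preincubated 30 min at 37 °C, then 100 nM AEA with 1 nM [ethanolamine-1-3H]AEA tracer added for 15 min at 37 °C. Stopped with cold CHCl3/MeOH (1:1); tritium counted in aqueous phase.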

[4] = biological target: T2, Lysophosphatidylserine lipase ABHD12 (Homo sapiens, UniProt Q8N2K0); test: Inhibition of human ABHD12 transfected in HEK293 cells using 2-OG as substrate preincubated for 30 mins followed by substrate addition measured after 5 mins by liquid scintillation spectroscopy; format: cell-based
T2 sequence (Q8N2K0 whole entry): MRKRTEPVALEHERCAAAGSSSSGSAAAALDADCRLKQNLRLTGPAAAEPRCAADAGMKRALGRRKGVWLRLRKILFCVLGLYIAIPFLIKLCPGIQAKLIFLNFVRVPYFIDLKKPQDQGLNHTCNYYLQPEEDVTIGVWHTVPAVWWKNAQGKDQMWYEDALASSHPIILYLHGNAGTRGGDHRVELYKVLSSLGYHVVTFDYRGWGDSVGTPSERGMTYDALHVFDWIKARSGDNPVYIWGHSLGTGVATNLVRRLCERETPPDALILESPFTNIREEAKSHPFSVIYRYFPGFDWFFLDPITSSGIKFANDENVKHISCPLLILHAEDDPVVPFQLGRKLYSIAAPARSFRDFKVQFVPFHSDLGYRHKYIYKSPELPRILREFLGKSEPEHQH
Summary of the method: (§1)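 Homogenate (40 μg) of HEK-293 cells stably expressing hABHD6 or hABHD12, in […], 0.1% BSA, pH 7.6. Compound preincubated 30 min at 37 °C, then 10 μM 2-OG for 5 min at 37 °C. Tritium counted in aqueous phase; non-transfected HEK293 hydrolysis subtracted. Positive controls: WWL70 10 μM (ABHD6), THL 20 μM (ABHD12). At least two experiments in triplicate, mean ± SD.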

[5] = biological target: T3, Monoacylglycerol lipase ABHD6 (Homo sapiens, UniProt Q9BV23); test: Inhibition of human ABHD6 transfected in HEK293 cells using 2-OG as substrate preincubated for 30 mins followed by substrate addition measured after 5 mins by liquid scintillation spectroscopy; format: cell-based; summary of the method: as §1
T3 sequence (Q9BV23 whole entry): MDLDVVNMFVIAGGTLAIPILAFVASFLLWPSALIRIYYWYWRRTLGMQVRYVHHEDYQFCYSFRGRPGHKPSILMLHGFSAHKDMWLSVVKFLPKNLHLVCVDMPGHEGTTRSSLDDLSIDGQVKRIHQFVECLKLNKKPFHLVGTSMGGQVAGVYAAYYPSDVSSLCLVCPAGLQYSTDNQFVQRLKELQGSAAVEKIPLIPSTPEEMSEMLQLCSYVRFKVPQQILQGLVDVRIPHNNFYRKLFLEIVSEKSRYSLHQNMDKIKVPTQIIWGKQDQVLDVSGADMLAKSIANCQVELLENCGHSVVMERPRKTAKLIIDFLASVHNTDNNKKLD

Mus musculus [6] = test: In vivo agonist activity at CB1R in BALB/c mouse assessed as induction of analgesia at 50 mg/kg, ip measured after 1 hr by hot plate test; format: functional, organism-based
Summary of the method: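 Male BALB/c mice (8–10 weeks) given compound in pure DMSO intraperitoneally, 5–8 mice per group. Hot plate at 54–56 °C inside a Plexiglas cylinder, 1 h post-dose. Read-out is latency to first nociceptive response (paw lick or foot shake). Groups compared with vehicle by Kruskal–Wallis then Mann–Whitney.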

Mus musculus [7] = test: In vivo agonist activity at CB1R in BALB/c mouse assessed as induction of hypothermia at 50 mg/kg, ip measured after 1 hr by rectal measurement method; format: functional, organism-based
Summary of the method: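 Male BALB/c mice (8–10 weeks) given compound in pure DMSO intraperitoneally, 5–8 mice per group. Rectal temperature taken by thermocouple probe before dosing and 1 h after. Change is expressed as basal minus post-injection temperature. Groups compared with vehicle by Kruskal–Wallis then Mann–Whitney.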

Monoglyceride lipase = biological target: T4, Monoglyceride lipase (Homo sapiens, UniProt Q99685); test: Inhibition of MAGL (unknown origin) in human U-937 cells using [ethanolamine-1-3H]AEA as substrate preincubated for 30 mins followed by substrate addition measured after 15 mins by liquid scintillation spectroscopy; format: cell-based
T4 sequence (Q99685 whole entry): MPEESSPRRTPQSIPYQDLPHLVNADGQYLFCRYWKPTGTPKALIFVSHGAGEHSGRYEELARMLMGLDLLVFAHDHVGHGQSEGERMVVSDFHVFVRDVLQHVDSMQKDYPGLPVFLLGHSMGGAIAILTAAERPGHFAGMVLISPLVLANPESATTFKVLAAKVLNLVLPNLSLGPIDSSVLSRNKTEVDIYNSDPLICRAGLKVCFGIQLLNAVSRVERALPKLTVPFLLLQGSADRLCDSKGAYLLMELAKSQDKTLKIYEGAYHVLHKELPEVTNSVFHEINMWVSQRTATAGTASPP

Q: What does the source list for `CCCCCc1cc(O)c2c(c1)OC(C)(C)[C@H]1CCC(C)=C[C@@H]21`?
A: Activity (Mus musculus [1]): Active; Activity (Mus musculus [2]): Active; IC50 [3]: 36.3 µM; IC50 [4]: 14.1 µM; IC50 [5]: 39.8 µM; Activity (Mus musculus [6]): Active; Activity (Mus musculus [7]): Active; IC50 (Monoglyceride lipase): > 100 µM

Q: For `CCCCCc1cc(O)c2c(c1)OC(C)(C)[C@@H]1CCC(C)=C[C@H]21`, which IC50 [3] is on record?
A: > 80 µM

Q: What about the IC50 [4] of the same compound?
A: 28.8 µM

Q: And the IC50 [5]?
A: 35.1 µM

Q: And the IC50 (Monoglyceride lipase)?
A: > 100 µM

Q: With `CCCCCc1cc(O)c2c(c1)OC(C)(C)[C@@H]1CCC(C)=C[C@@H]21` [DRONABINOL] as the compound, how does the Activity (Mus musculus [1]) read?
A: Active

Q: And the Activity (Mus musculus [2])?
A: Active

Q: And the IC50 [3]?
A: 43.6 µM

Q: What about the IC50 [4] of the same compound?
A: 11.6 µM

Q: What about the IC50 [5] of the same compound?
A: 48.2 µM

Q: What about the Activity (Mus musculus [6]) of the same compound?
A: Active

Q: And the Activity (Mus musculus [7])?
A: Active

Q: And the IC50 (Monoglyceride lipase)?
A: > 100 µM

— ChEMBL document CHEMBL4840315, “Δ9-cis-Tetrahydrocannabinol: Natural Occurrence, Chirality, and Pharmacology” (J Nat Prod, 2021)
